The subject of series [1] is Plasma. The series is described as follows: Retention time in Sprague-Dawley rat plasma treated with 56.6 mg/kg, ip VU0409106 single dose. Format: ADME, organism-based. Set-up: dose 56.6 mg/kg, route intraperitoneal. The following applies: in vivo. Summed up:
(§1)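 Male Sprague-Dawley rats given a single intraperitoneal dose of 56.6 mg/kg. Plasma extracted with 2 volumes acetonitrile and centrifuged; metabolites profiled by LC-MS/MS.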

A short description of series [2]: Drug level in cynomolgus monkey hepatic S9 fraction treated with 25 uM VU0409106 by LC-UV-MS analysis. Format: ADME, tissue-based, Macaca fascicularis, Liver. The essentials: (§2)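 Hepatic S9 (5 mg/ml) in 0.1 M potassium phosphate pH 7.4 with 3 mM MgCl2 and 25 µM substrate, 37°C, 1 h under ambient oxygen; NADPH (2 mM) added in select runs. Reactions started by adding substrate. Protein precipitated with 2 volumes MeCN and the supernatant dried under nitrogen, reconstituted in 85:15 10 mM ammonium formate (pH 4.1)-MeCN, then analysed by LC-MS.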

Series [3] is described as follows: Drug level in human hepatic S9 fraction treated with 25 uM VU0409106 by LC-UV-MS analysis. Type of series: ADME, tissue-based, Liver. The essentials:
as §2

For series [4], the system named is Hepatocyte. In words: Drug level in Sprague-Dawley rat cryopreserved hepatocytes treated with 25 uM VU0409106 by LC-UV-MS analysis. Format: ADME, cell-based.
Series [5] can be described thus: Drug level in cynomolgus monkey cryopreserved hepatocytes treated with 25 uM VU0409106 by LC-MS/MS analysis. Type of series: ADME, cell-based, Macaca fascicularis, Hepatocyte. The essentials:
(§3)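 Pooled cryopreserved hepatocytes (2 × 10^6 cells/ml) in Krebs-Henseleit buffer, 25 µM substrate, 37°C for 4 h. Rat donors were 14 males, cynomolgus 4 males, human 20 mixed gender. Cells precipitated with 2 volumes MeCN, centrifuged at 4°C; supernatant dried under nitrogen, reconstituted in 15% aqueous MeCN for LC-MS.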

Series [6] has as its system Hepatocyte. The series is described as follows: Drug level in human cryopreserved hepatocytes treated with 25 uM VU0409106 by LC-MS/MS analysis. Format: ADME, cell-based. The essentials: as §3
For series [7], the system named is Plasma. In words: Drug level in Sprague-Dawley rat plasma treated with 56.6 mg/kg, ip VU0409106 single dose by LC-MS/MS analysis. Set-up: dose 56.6 mg/kg, route intraperitoneal. Type of series: ADME, organism-based. To be noted: in vivo. The essentials: as §1
Series [8] deals with Hepatocyte. The series is described as follows: Drug level in Sprague-Dawley rat cryopreserved hepatocytes treated with 25 uM VU0409106 by LC-MS/MS analysis in presence of 1-ABT pan-450 inactivator. Format: ADME, cell-based.
Series [9] has as its system Hepatocyte. In words: Drug level in human cryopreserved hepatocytes treated with 25 uM VU0409106 by LC-MS/MS analysis in presence of 1-ABT pan-450 inactivator. Type of series: ADME, cell-based. Summed up: as §3
A short description of series [10]: Volume of distribution at steady state in Sprague-Dawley rat at 1 mg/kg, iv administered as single dose. Format: ADME, organism-based. Set-up: dose 1 mg/kg, route intravenous. The following applies: in vivo, read-out: Vdss. The essentials:
(§4)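 Cannulated male Sprague-Dawley rats dosed at 1 mg/kg through a jugular catheter in 10% ethanol/70% PEG400/20% saline. Carotid blood drawn at 0.033 to 24 h into chilled EDTA tubes; plasma stored at -80°C. Parameters derived by noncompartmental analysis.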

Series [11] can be described thus: Effective half life in Sprague-Dawley rat at 1 mg/kg, iv administered as single dose. Type of series: ADME, organism-based. Set-up: dose 1 mg/kg, route intravenous. The following applies: in vivo. Summed up:
as §4

The subject of series [12] is Plasma. In words: Drug metabolism in Sprague-Dawley rat plasma assessed as hydroxylated thiazole metabolite formation at 56.6 mg/kg, ip single dose by LC-MS/MS analysis. Format: ADME, organism-based. Set-up: dose 56.6 mg/kg, route intraperitoneal. The following applies: in vivo. The essentials:
as §1

Series [13] deals with Plasma. The series is described as follows: Drug metabolism in Sprague-Dawley rat plasma assessed as hydroxylated pyrimidine metabolite formation at 56.6 mg/kg, ip single dose by LC-MS/MS analysis. Format: ADME, organism-based. Set-up: dose 56.6 mg/kg, route intraperitoneal. To be noted: in vivo. Summed up:
as §1

Series [14] in a line: Drug metabolism in Sprague-Dawley rat cryopreserved hepatocytes assessed as hydroxylated thiazole metabolite formation at 25 uM by LC-MS/MS analysis in presence of 1-ABT pan-450 inactivator. Format: ADME, cell-based, Hepatocyte. Summed up: as §3
The nature of series [15]: Drug metabolism in Sprague-Dawley rat cryopreserved hepatocytes assessed as hydroxylated pyrimidine metabolite formation at 25 uM by LC-MS/MS analysis in presence of 1-ABT pan-450 inactivator. Format: ADME, cell-based, Hepatocyte. The essentials:
as §3

The nature of series [16]: Drug metabolism in human cryopreserved hepatocytes assessed as hydroxylated thiazole metabolite formation at 25 uM by LC-MS/MS analysis in presence of 1-ABT pan-450 inactivator. Format: ADME, cell-based, Hepatocyte. Summed up:
as §3

Series [17] is described as follows: Drug metabolism in human cryopreserved hepatocytes assessed as hydroxylated pyrimidine metabolite formation at 25 uM by LC-MS/MS analysis in presence of 1-ABT pan-450 inactivator. Format: ADME, cell-based, Hepatocyte. The essentials:
as §3

A short description of series [18]: Intrinsic clearance in Sprague-Dawley rat hepatic S9 fraction at 1 uM. Type of series: ADME, tissue-based, Liver. Summed up: (§5)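 Substrate depletion at 1 µM in 0.1 M potassium phosphate pH 7.4, S9 2.5 mg/ml or cytosol 1 mg/ml, ± NADPH 1 mM, 37°C. Sampled at 0, 3, 7, 15, 25 and 45 min, quenched in cold MeCN with internal standard, analysed by LC-MS/MS in triplicate. CLint scaled using 120.7 mg S9 or 80.7 mg cytosol protein.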

Series [19] can be described thus: Intrinsic clearance in Sprague-Dawley rat hepatic S9 fraction at 1 uM in presence of NADPH. Format: ADME, tissue-based, Liver. Summed up:
as §5

Series [20] in a line: Intrinsic clearance in Sprague-Dawley rat hepatic cytosol at 1 uM. Type of series: ADME, tissue-based, Liver. The essentials:
as §5

Series [21] can be described thus: Intrinsic clearance in Sprague-Dawley rat cryopreserved hepatocytes at 1 uM. Type of series: ADME, cell-based, Hepatocyte. Summed up:
(§6)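 Hepatocyte depletion assay at 2 × 10^6 cells/ml, 37°C, ambient oxygen. Aliquots taken at 0, 15, 30, 60 and 120 min, quenched in ice-cold MeCN containing internal standard, analysed by LC-MS/MS in triplicate. Intrinsic clearance estimated by the substrate depletion method.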

The nature of series [22]: Plasma clearance in Sprague-Dawley rat at 1 mg/kg, iv administered as single dose. Type of series: ADME, organism-based. Set-up: dose 1 mg/kg, route intravenous. Summed up:
as §4

A short description of series [23]: Intrinsic clearance in cynomolgus monkey hepatic S9 fraction at 1 uM. Format: ADME, tissue-based, Macaca fascicularis, Liver. Summed up: as §5
A short description of series [24]: Intrinsic clearance in cynomolgus monkey hepatic S9 fraction at 1 uM in presence of NADPH. Type of series: ADME, tissue-based, Macaca fascicularis, Liver. Summed up: as §5
Series [25] in a line: Intrinsic clearance in cynomolgus monkey cryopreserved hepatocytes at 1 uM. Type of series: ADME, cell-based, Macaca fascicularis, Hepatocyte. The essentials: as §6
Series [26] can be described thus: Plasma clearance in cynomolgus monkey at 1 mg/kg, iv administered as single dose. Type of series: ADME, organism-based, Macaca fascicularis. Set-up: dose 1 mg/kg, route intravenous. Summed up:
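Male cynomolgus monkeys (n = 2, about 3 kg) given 1 mg/kg i.v. via the saphenous vein in 10% ethanol/60% PEG400/30% isotonic saline. Femoral blood sampled from 0.033 to 24 h into chilled EDTA tubes; plasma kept at -80°C.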

Series [27] in a line: Intrinsic clearance in human hepatic S9 fraction at 1 uM in presence of NADPH. Type of series: ADME, tissue-based, Liver. Summed up:
as §5

Series [28] can be described thus: Intrinsic clearance in human hepatic cytosol at 1 uM. Type of series: ADME, tissue-based, Liver. The essentials:
as §5

The nature of series [29]: Intrinsic clearance in human cryopreserved hepatocytes at 1 uM. Type of series: ADME, cell-based, Hepatocyte. Summed up:
as §6

A short description of series [30]: Drug metabolism in Sprague-Dawley rat hepatic S9 fraction assessed as 3-fluoro-N-(4-methylthiazol-2-yl)-5-(6-oxo-1,6-dihydropyrimidin-5-yloxy)benzamide at 25 uM by LC-MS/MS analysis. Type of series: ADME, Liver. The following applies: s9, 25 µM.
A short description of series [31]: Drug metabolism in cynomolgus monkey hepatic S9 fraction assessed as 3-fluoro-N-(4-methylthiazol-2-yl)-5-(6-oxo-1,6-dihydropyrimidin-5-yloxy)benzamide at 1 uM by LC-MS/MS analysis. Format: ADME, Macaca fascicularis, Liver. To be noted: s9, 1 µM.
The nature of series [32]: Drug metabolism in human hepatic S9 fraction assessed as 3-fluoro-N-(4-methylthiazol-2-yl)-5-(6-oxo-1,6-dihydropyrimidin-5-yloxy)benzamide at 1 uM by LC-MS/MS analysis. Format: ADME, Liver. To be noted: s9, 1 µM.
Series [33] is described as follows: Drug metabolism in human cryopreserved hepatocytes assessed as 3-fluoro-N-(4-methylthiazol-2-yl)-5-(6-oxo-1,6-dihydropyrimidin-5-yloxy)benzamide at 25 uM by LC-MS/MS analysis. Format: ADME, cell-based, Hepatocyte. Summed up: as §3
The nature of series [34]: Drug metabolism in Sprague-Dawley rat hepatic S9 fraction assessed as 3-(2,4-dioxo-1,2,3,4-tetrahydropyrimidin-5-yloxy)-5-fluoro-N-(thiazol-2-yl)benzamide at 25 uM by LC-MS/MS analysis. Format: ADME, Liver. The following applies: s9, 25 µM.
A short description of series [35]: Drug metabolism in cynomolgus monkey hepatic S9 fraction assessed as 3-(2,4-dioxo-1,2,3,4-tetrahydropyrimidin-5-yloxy)-5-fluoro-N-(thiazol-2-yl)benzamide at 1 uM by LC-MS/MS analysis. Type of series: ADME, Macaca fascicularis, Liver. The following applies: s9, 1 µM.
Series [36] can be described thus: Drug metabolism in human hepatic S9 fraction assessed as 3-(2,4-dioxo-1,2,3,4-tetrahydropyrimidin-5-yloxy)-5-fluoro-N-(thiazol-2-yl)benzamide at 1 uM by LC-MS/MS analysis. Type of series: ADME, Liver. The following applies: s9, 1 µM.
Series [37] is described as follows: Drug metabolism in human cryopreserved hepatocytes assessed as 3-(2,4-dioxo-1,2,3,4-tetrahydropyrimidin-5-yloxy)-5-fluoro-N-(thiazol-2-yl)benzamide at 25 uM by LC-MS/MS analysis. Format: ADME, cell-based, Hepatocyte. The essentials: as §3
Series [38] in a line: Inhibition of group 1 mGluR (unknown origin). Set-up: species or system Homo sapiens.
The nature of series [39]: Inhibition of group 2 mGluR (unknown origin). Set-up: species or system Homo sapiens.
A short description of series [40]: Inhibition of group 3 mGluR (unknown origin). Set-up: species or system Homo sapiens.

Structures are written as SMILES. pIC50: −log10 of the molar value.

In the series on Plasma [1], `Cc1csc(NC(=O)c2cc(O)cc(Oc3c[nH]c(=O)[nH]c3=O)c2)n1` gave a Retention_time of 13.4 min. The Drug metabolism result (in series [2]; in [3]; with Hepatocyte [4]; in series [5]; in the series on Hepatocyte [6]; in the series with Plasma [7]) was “metabolite_detected” in each case. Also, the Drug metabolism entry in the series on Hepatocyte [8] and with Hepatocyte [9] was “metabolite_not_detected” throughout.

Consider `Cc1csc(NC(=O)c2cc(F)cc(Oc3cncnc3)c2)n1`, for which the Vd in series [10] was determined as 0.81 L/kg. Also, in series [11], the half-life is below 15 min. The molecule further showed a Retention_time in the series with Plasma [1] of 14.5 min. Also, the Drug metabolism result is reported as “metabolite_detected” in the series on Plasma [12]; “metabolite_detected” in the series on Plasma [13]; “metabolite_not_detected” in series [14]; “metabolite_not_detected” in series [15]; “metabolite_not_detected” in series [16]; “metabolite_not_detected” in [17]. The Drug metabolism entry in series [30], in series [31], in [32], in series [33], in series [34] and in [35] was “metabolite_detected” each time. Moreover, the Drug metabolism result in series [36] and in series [37] was “metabolite_detected” in each case. For the same molecule, the CLint at 1 µM was determined as 25 mL/min/kg in series [18]; 54 mL/min/kg in [19]; 16 mL/min/kg in [20]; 96 mL/min/kg in series [21]; 34 mL/min/kg in [23]; 37 mL/min/kg in series [24]. The CLint at 1 µM is 194 mL/min/kg in [25], 15 mL/min/kg in [27], 3.7 mL/min/kg in series [28] and 6.9 mL/min/kg in [29]. The clearance amounted to 43 mL/min/kg in [22] and 24 mL/min/kg in series [26]. Further, the pIC50 in series [38], in series [39] and in [40] was at most 5.00 in each case.

The term half-life denotes how long it takes for the measured level to halve. One may read the clearance as the rate of elimination divided by the concentration. As a reminder, the pIC50 is −log10 of the IC50, conventionally taken in molar units.
